# Source: PubChem BioAssay
# Activity calls are given as the source filed them.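 Rule for the calls, unless noted: active = viability at or below 30% in both replicate assays; inconclusive = viability at or below 30% in just one of the two assays; inactive = the rest.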
# What was measured:
# [1] = reducers of endogenous Her2 protein level, primary screen, SKBR3 breast tumor cells, AlphaScreen, ATP viability (AID 461;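 active = Her2 level under about 52% in both replicate screens, with viability over 70% of control, limit read from the data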;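 for Her2 level: lower value means less Her2 protein in the cells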;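 for viability: percent of carrier control wells set as 100% viability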); conditions: 18-24 h, measured here: SKBR3 viability, ATP luminescence, at 10 µM
# [2] = molecular target: Receptor tyrosine-protein kinase erbB-2 (Homo sapiens) (UniProt P04626); experiment: as above; conditions: 18-24 h, at 10 µM, stronger effect = lower value
# Chain of Receptor tyrosine-protein kinase erbB-2 (Homo sapiens) (P04626 whole entry, looked up): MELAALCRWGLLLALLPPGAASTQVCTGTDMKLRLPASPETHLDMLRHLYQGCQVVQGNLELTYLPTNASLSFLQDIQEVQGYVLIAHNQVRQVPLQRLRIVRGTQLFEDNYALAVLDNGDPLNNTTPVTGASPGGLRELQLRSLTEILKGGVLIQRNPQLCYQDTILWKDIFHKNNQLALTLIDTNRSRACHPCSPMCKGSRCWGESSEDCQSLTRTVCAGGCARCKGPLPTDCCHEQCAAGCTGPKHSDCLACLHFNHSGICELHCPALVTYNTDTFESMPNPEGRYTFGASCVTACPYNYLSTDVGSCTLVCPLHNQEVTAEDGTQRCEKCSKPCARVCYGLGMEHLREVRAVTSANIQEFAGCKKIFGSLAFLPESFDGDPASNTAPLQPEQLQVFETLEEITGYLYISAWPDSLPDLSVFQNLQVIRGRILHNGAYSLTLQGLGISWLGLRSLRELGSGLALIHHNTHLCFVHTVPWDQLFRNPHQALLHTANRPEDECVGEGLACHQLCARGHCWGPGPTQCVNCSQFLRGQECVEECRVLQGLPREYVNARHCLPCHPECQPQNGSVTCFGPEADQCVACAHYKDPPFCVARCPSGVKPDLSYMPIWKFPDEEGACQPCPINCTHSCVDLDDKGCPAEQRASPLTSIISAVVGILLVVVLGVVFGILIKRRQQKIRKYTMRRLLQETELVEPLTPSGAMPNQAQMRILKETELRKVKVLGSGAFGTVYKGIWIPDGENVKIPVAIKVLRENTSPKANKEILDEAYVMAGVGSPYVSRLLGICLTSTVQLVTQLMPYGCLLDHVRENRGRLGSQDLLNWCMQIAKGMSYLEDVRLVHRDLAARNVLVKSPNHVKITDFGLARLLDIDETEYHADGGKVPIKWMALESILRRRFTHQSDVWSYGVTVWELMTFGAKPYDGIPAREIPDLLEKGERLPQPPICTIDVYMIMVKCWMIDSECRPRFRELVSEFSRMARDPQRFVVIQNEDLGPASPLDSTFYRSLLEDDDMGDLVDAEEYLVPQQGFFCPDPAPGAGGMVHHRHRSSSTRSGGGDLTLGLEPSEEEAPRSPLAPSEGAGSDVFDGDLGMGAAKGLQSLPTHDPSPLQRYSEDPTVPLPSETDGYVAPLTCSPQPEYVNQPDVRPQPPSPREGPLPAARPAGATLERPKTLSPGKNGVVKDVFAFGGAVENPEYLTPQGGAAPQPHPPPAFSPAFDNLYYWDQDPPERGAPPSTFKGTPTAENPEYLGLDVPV
# [3] = SK-BR-3 cell growth inhibitors, pilot screen, 24 h, human (AID 572;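 active = viability at or below 10% of carrier control in both of two separate runs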;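 note: compound exposure lasted between 18 and 24 h rather than exactly 24 h; 100% = carrier-treated control wells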); conditions: SK-BR-3 viability, CellTiter-Glo luminescence, at 10 µM, stronger effect = lower value
# [4] = HUVEC growth inhibition – cell-based, human, primary screen (AID 575); conditions: HUVEC proliferation, CellTiter-Glo luminescence, 72 h; at 10 µM; stronger effect = lower value;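 note: 100% = median of untreated cell wells with 0.1% DMSO on each plate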
# Method in brief: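 System: primary human umbilical vein endothelial cells; Quantity: 1250 endothelial cells in each well; Buffer or medium: supplemented EBM, 2% fetal bovine serum; Doses: one dose, 10 µM final, 0.1% DMSO; Incubation: 72 h compound incubation; Technique: ATP-based CellTiter-Glo luminescent read; Evaluation: percent of median DMSO-control luminescence; Controls: vehicle and MePR control wells.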
# [5] = growth inhibitors of H69AR lung tumor, primary screen, human, duplicate replicates (AID 580;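 active = viability at or under a set limit in both replicates, limit being median viability minus 3 SD, cut at about 48% in these data, passing the limit was not always enough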;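 note: 100% = mean luminescence of untreated wells and 0% = no signal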); conditions: H69AR lung tumor cells viability, ATP luminescence, 72 h; at 10 µM; stronger effect = lower value
# [6] = reversal of MRP1-mediated doxorubicin resistance, pilot screen, H69AR cells, doxorubicin co-treatment (AID 601;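 active = viability loss from added drug above about 55%, and viability with drug at most 40%, in both replicates, limit read from the data, passing the limit was not always enough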); conditions: CellTiter-Glo, 72 h, at 10 µM; for differential viability (reversal): stronger effect = higher value
# [7] = 384-well plate pilot, post-Golgi transport modulator project, inhibition of yeast transport mutant growth (AID 636; in the data active = inhibition above about 31%); conditions: absorbance 615 nm, about 18 h, stronger effect = higher value
# [8] = growth suppression of yeast trafficking mutant, preliminary HTS, modulators of trafficking downstream of Golgi apparatus project, 1536-format plate, OD 615 nm (AID 637; in the data active = inhibition above about 30%); conditions: yeast transport mutant growth, absorbance 615 nm, 18 h; stronger effect = higher value
# [9] = H69AR cells + 2 uM doxorubicin, measured here: viability with 2 uM doxorubicin, stronger effect = lower value
# [10] = H69AR cells, compound alone cytotoxicity
SMILES,viability [1],Her2 level [2],viability [3],viability [4],viability [5],differential viability (reversal) ([6]; H69AR cells + 2 uM doxorubicin),"viability [6, 9]","viability [6, 10]",inhibition [7],inhibition [8]
CCC1(NC(C)=O)CC2CC1CC2NC(C)=O (stereo not given),94.5%,100% (inactive),94.5% (inactive),107% (inactive),100% (inactive),11% (inactive),89.1%,100%,-3.2% (inactive),-5.74% (inactive)
CC(C)c1nnc(SCC(=O)NCc2ccco2)n1C,105%,91% (inactive),105% (inactive),94.7% (inactive),79.6% (inactive),-5.55% (inactive),85.2%,79.6%,-0.14% (inactive),4.76% (inactive)
Cc1nc(NCc2ccco2)c2oc3ccccc3c2n1,114%,87% (inactive),114% (inactive),100% (inactive),80.6% (inactive),-1.13% (inactive),81.8%,80.6%,-6.4% (inactive),4.44% (inactive)
CC12CN3CC(C)(CN(C1)C3c1ccc(Br)cc1)C2 (stereo not given),99%,97% (inactive),99% (inactive),99.2% (inactive),102% (inactive),12.9% (inactive),89.4%,102%,-2.63% (inactive),2.46% (inactive)
Cc1cc2cc(CN(CCCN3CCOCC3)C(=O)NC3CCCCC3)c(=O)[nH]c2cc1C,73.5%,83% (inactive),73.5% (inactive),70.2% (inactive),82.8% (inactive),6.29% (inactive),76.5%,82.8%,-5.07% (inactive),-2.26% (inactive)
Cc1ccc(-c2nc3ncccc3o2)cc1NC(=O)c1ccco1,97.5%,76.5% (inactive),97.5% (inactive),100% (inactive),99.2% (inactive),7.96% (inactive),91.3%,99.2%,-6.76% (inactive),-2.62% (inactive)
CCOC(=O)CSc1nnc(Cn2nnc(-c3ccccc3)n2)n1CC,95.5%,84% (inactive),95.5% (inactive),107% (inactive),90.7% (inactive),-2.04% (inactive),92.7%,90.7%,-7.2% (inactive),-3.17% (inactive)
CCOC(=O)N1CCN(c2c(N3CCN(c4ccccc4OC)CC3)c(=O)c2=O)CC1,94.5%,104% (inactive),94.5% (inactive),109% (inactive),84.2% (inactive),8.68% (inactive),75.5%,84.2%,-4% (inactive),-7.38% (inactive)
O=C1CC(c2ccc(F)c(Br)c2)C2=C(CCCC2=O)N1 (stereo not given),102%,85.5% (inactive),102% (inactive),84.6% (inactive),102% (inactive),5.7% (inactive),96.1%,102%,-3.95% (inactive),-4.67% (inactive)
Cc1oc2c(CN3CCOCC3)c(O)ccc2c(=O)c1-c1ccc(Br)cc1,85%,114% (inactive),85% (inactive),91.8% (inactive),90.4% (inactive),4.38% (inactive),86%,90.4%,-0.91% (inactive),-2.67% (inactive)
CCOc1nc(-c2ccccc2)ccc1-c1noc(-c2cccnc2)n1,76.5%,90% (inactive),76.5% (inactive),124% (inactive),91.2% (inactive),4.83% (inactive),86.4%,91.2%,-0.26% (inactive),0.33% (inactive)
COc1cccc(-c2cc(C(=O)N3CCc4ccccc4C3)no2)c1,99.5%,104% (inactive),99.5% (inactive),67.7% (inactive),96.8% (inactive),-5.97% (inactive),103%,96.8%,-8.51% (inactive),-4.59% (inactive)
Cc1ccc2ncnc(NCCCN3CCOCC3)c2c1,98.5%,120% (inactive),98.5% (inactive),91.4% (inactive),101% (inactive),-0.115% (inactive),102%,101%,-0.79% (inactive),5.41% (inactive)
CCCNS(=O)(=O)c1ccc(OCC(=O)NCc2ccco2)cc1,93.5%,120% (inactive),93.5% (inactive),91.3% (inactive),83.7% (inactive),-3.46% (inactive),87.2%,83.7%,1.6% (inactive),-3.65% (inactive)
Cc1cc(C)n(-c2nc(C)nc3sc4c(c23)CCC(C)C4)n1 (stereo not given),92.5%,108% (inactive),92.5% (inactive),80.8% (inactive),96.4% (inactive),-0.45% (inactive),96.8%,96.4%,-1.04% (inactive),-13.8% (inactive)
CC(NO)C(C)(C)NO (stereo not given),92%,101% (inactive),92% (inactive),92.3% (inactive),100% (inactive),11.2% (inactive),89.2%,100%,-2.67% (inactive),12.1% (inactive)
